Data from ChEMBL document CHEMBL1149098, “Design, synthesis, and evaluation of novel thienopyrrolizinones as antitubulin agents” (J Med Chem, 2004).
Each block holds one compound with its values, some of them ahead of it.

Legend:
[1] = test system: L1210; test: In vitro antiproliferative activity against L1210 cell line, activity expressed as growth inhibition; format: functional; conditions: Mus musculus
In short: (§1)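 MTT proliferation assay. Adherent cells trypsinized and seeded at densities keeping controls in exponential growth. Drug exposure for four doubling times, at most 7 days. MTT (5 mg/mL stock) added for 4 h at 37 °C, formazan dissolved in DMSO, OD read at 540 nm. % growth from treated/control OD, tri- or hexaplicates averaged against log concentration. GI50 from linear regression on the linear zone.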

[2] = test system: L1210; test: Compound was tested for percentage of L1210 cells accumulated in the G2 + M + 8N phase of the cell cycle at 50 uM; format: functional, Mus musculus
In short: (§2)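 Flow cytometry of L1210 cells (2.5×10^5/mL) exposed to drug for 21 h (about two doubling times). Cells fixed in 70% ethanol, washed twice in PBS, then 30 min in PBS with 100 µg/mL RNAse and 25 µg/mL propidium iodide. 10 000 cells counted per sample. Reported as % of cells in G2 + M + 8N.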

[3] = test system: Mus musculus; test: In vivo anticancer activity against an ip P388 murine model after intravenous administration of 100 mg/kg compound; format: functional
In short: (§3)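 Female B6D2F1 mice, 4–6 weeks old, 20–22 g, inoculated ip with 10^6 P388 leukemia cells. Single ip or iv injection on day 1 at the listed dose (range 25–400 mg/kg). BCNU run as internal reference. Median survival of treated versus control mice gives T/C (%). Activity threshold set at T/C 125%.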

[4] = test system: Mus musculus; test: In vivo anticancer activity against an ip P388 murine model after intraperitoneal administration of 50 mg/kg compound; format: functional; in short: as §3
[5] = test system: Mus musculus; test: In vivo anticancer activity against an ip P388 murine model after intravenous administration of 25 mg/kg compound; format: functional; in short: as §3
[6] = biological target: Tubulin (Bos taurus, UniProt Q6B856+Q862L2+Q862F3); test: Inhibitory concentration against calf tubulin polymerization; format: protein assay
In short: (§4)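 Calf brain tubulin purified by three assembly–disassembly cycles, about 2–3 mg/mL in 0.1 M MES, 0.5 mM MgCl2, 2 mM EGTA, 1 mM GTP, pH 6.6. Assembly followed continuously by turbidimetry at 37 °C. IC50 is the concentration halving the maximum assembly rate of drug-free tubulin. Deoxypodophyllotoxin measured the same day as reference.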

[7] = test system: Mus musculus; test: In vivo anticancer activity against an ip P388 murine model after intravenous administration of 400 mg/kg compound; format: functional; in short: as §3
[8] = test system: Mus musculus; test: In vivo anticancer activity against an ip P388 murine model after intraperitoneal administration of 200 mg/kg compound; format: functional; in short: as §3
[9] = test system: Mus musculus; test: In vivo anticancer activity against an ip P388 murine model after intravenous administration of 200 mg/kg compound; format: functional; in short: as §3
[10] = test system: Mus musculus; test: In vivo anticancer activity against an ip P388 murine model after intravenous administration of 50 mg/kg compound; format: functional; in short: as §3
[11] = test system: Mus musculus; test: In vivo anticancer activity against an ip P388 murine model after intraperitoneal administration of 25 mg/kg compound; format: functional; in short: as §3
[12] = test system: Mus musculus; test: In vivo anticancer activity against an ip P388 murine model after intraperitoneal administration of 400 mg/kg compound; format: functional; in short: as §3
[13] = test system: Mus musculus; test: In vivo anticancer activity against an ip P388 murine model after intraperitoneal administration of 100 mg/kg compound; format: functional; in short: as §3
[14] = test system: A549; test: In vitro antiproliferative activity against A549 cell line; format: functional, Mus musculus; conditions: Homo sapiens; in short: as §1
[15] = test system: P388; test: In vitro antiproliferative activity against P388 cell line; format: functional; conditions: Mus musculus; in short: as §1
[16] = test system: DU-145; test: In vitro antiproliferative activity against DU145 cell line; format: functional, Mus musculus; conditions: Homo sapiens; in short: as §1
[17] = test system: LS174T; test: In vitro antiproliferative activity against LS174T cell line; format: functional, Mus musculus; conditions: Homo sapiens; in short: as §1
[18] = test system: L1210; test: Compound was tested for percentage of L1210 cells accumulated in the G2 + M + 8N phase of the cell cycle at 0.5 uM; format: functional, Mus musculus; in short: as §2
[19] = test system: A2780; test: In vitro antiproliferative activity against A2780 cell line; format: functional, Mus musculus; conditions: Homo sapiens; in short: as §1
[20] = test system: L1210; test: In vitro antiproliferative activity against L1210 cell line; format: functional; conditions: Mus musculus; in short: as §1
[21] = test system: KB; test: In vitro antiproliferative activity against KBA1 cell line; format: functional, Mus musculus; conditions: Homo sapiens; in short: as §1
[22] = test system: B16; test: In vitro antiproliferative activity against B16 cell line; format: functional; conditions: Mus musculus; in short: as §1
[23] = Inhibitory concentration against calf microtubule polymerization; format: functional, Bos taurus; in short: as §4
[24] = test system: OVCAR-3; test: In vitro antiproliferative activity against OVCAR-3 cell line; format: functional, Mus musculus; conditions: Homo sapiens; in short: as §1
[25] = test system: HT-29; test: In vitro antiproliferative activity against HT-29 cell line; format: functional, Mus musculus; conditions: Homo sapiens; in short: as §1
[26] = test system: PC-3; test: Cytotoxicity against human prostate PC-3 cell line; format: functional
[27] = test system: NCI-H522; test: Cytotoxicity against human NSCL NCI-H522 cell line; format: functional
[28] = test system: RXF 393; test: Cytotoxicity against human renal XF-393 cell line; format: functional
[29] = test system: SW-620; test: Cytotoxicity against human colon SW-620 cell line; format: functional
[30] = test system: MDA-N; test: Cytotoxicity against human breast MDA-N cell line; format: functional
[31] = test system: CCRF-CEM; test: Cytotoxicity against human leukemia CCRF-CEM cell line; format: functional
[32] = test system: M14; test: Cytotoxicity against human melanoma M-14 cell line from the NCI 60 tumoral cell line panel; format: functional
[33] = test system: M14; test: Cytotoxicity against human melanoma M-14 cell line; format: functional
[34] = organism: Homo sapiens; test: Compound was evaluated for anticancer activity in the hollow fiber assay, activity expressed as total score; format: functional
In short: (§5)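 Mouse hollow-fiber model: PVDF fibres holding 12 human tumour cell lines implanted ip and sc. Drug in 10% DMSO in saline/Tween-80, given ip once daily for four doses at each of two dose levels, triplicate. Fibres collected the day after the last dose for viable cell mass. Each ≥50% reduction versus vehicle controls scores 2, summed per site.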

[35] = test system: Homo sapiens; test: Compound was evaluated for anticancer activity in the hollow fiber assay, activity expressed as ip score; format: functional; in short: as §5
[36] = test system: Homo sapiens; test: Compound was evaluated for anticancer activity in the hollow fiber assay, activity expressed as sc score; format: functional; in short: as §5

Structure (SMILES): COc1ccc(-c2cccc3c2-n2cccc2C3=O)cc1OC
GI50 [1]: 72.2 µM

Structure (SMILES): O=C1c2scc(-c3cccc(O)c3)c2-n2cccc21
GI50 [1]: 29 µM

Structure (SMILES): COc1ccc(-c2csc3c2-n2cccc2C3=O)c(OC)c1OC
GI50 [1]: 36.4 µM

Structure (SMILES): COc1ccccc1-c1csc2c1-n1cccc1C2=O
GI50 [1]: 18.9 µM
Cells [2]: 75%

Structure (SMILES): O=C1c2cccc(-c3ccco3)c2-n2cccc21
GI50 [1]: 27.6 µM

Structure (SMILES): COc1ccc(-c2csc3nc(O)c4cccn4c23)cc1OC
GI50 [1]: > 100 µM

Structure (SMILES): COc1ccc(-c2coc3c2-n2cccc2C3=O)cc1OC
GI50 [1]: 24.2 µM

Structure (SMILES): Cc1csc2c1-n1cccc1C2=O
GI50 [1]: > 100 µM

Structure (SMILES): COc1ccc(-c2csc3c2-n2cccc2/C3=N/O)cc1
GI50 [1]: 34.3 µM

Structure (SMILES): COc1ccc(C2CC(=O)c3cccn32)cc1O (stereo unspecified)
GI50 [1]: 25 µM

Structure (SMILES): O=C1c2scc(-c3ccc(Cl)cc3)c2-n2cccc21
GI50 [26]: 100 µM
GI50 [27]: 3.16 µM
GI50 [28]: 100 µM
GI50 [29]: 100 µM
GI50 [30]: 7.94 µM
GI50 [31]: 100 µM
GI50 [32]: 50.1 µM

Structure (SMILES): CCCOc1ccc(-c2csc3c2-n2cccc2C3=O)cc1
GI50 [1]: 28.1 µM

Structure (SMILES): O=C1c2sccc2-n2cccc21
GI50 [1]: 85 µM

Structure (SMILES): O=C1c2scc(-c3ccccc3)c2-n2cccc21
GI50 [26]: 12.6 µM
GI50 [27]: 12.6 µM
GI50 [28]: 12.6 µM
GI50 [29]: 15.8 µM
GI50 [33]: 20 µM
GI50 [30]: 15.8 µM
GI50 [31]: 20 µM

Structure (SMILES): O=C1c2scc(-c3ccc(F)cc3)c2-n2cccc21
GI50 [26]: 31.6 µM
GI50 [27]: 15.8 µM
GI50 [28]: 25.1 µM
GI50 [29]: 25.1 µM
GI50 [33]: 31.6 µM
GI50 [30]: 7.94 µM
GI50 [31]: 31.6 µM

Structure (SMILES): O=C1c2cccc(-c3cccs3)c2-n2cccc21
GI50 [1]: 71.9 µM

Structure (SMILES): CCCCOc1ccc(-c2csc3c2-n2cccc2C3=O)cc1
GI50 [1]: 29.6 µM

Structure (SMILES): COc1cc(-c2csc3c2-n2cccc2C3=O)ccc1OCc1ccccc1
GI50 [1]: 24.1 µM

Structure (SMILES): O=C1c2scc(-c3ccc(O)cc3)c2-n2cccc21
GI50 [1]: 30.1 µM

Further lines, with some results ahead:

GI50 [1]: 0.28 µM
IC50 [6]: 21 µM
Structure (SMILES): O=C1c2scc(-c3ccc(O)c(O)c3)c2-n2cccc21
T/C [3]: 105%
T/C [4]: 118%
T/C [5]: 95%
T/C [7]: 21%
T/C [8]: 133%
T/C [9]: 103%
T/C [10]: 101%
T/C [11]: 111%
T/C [12]: 149%
T/C [13]: 134%

GI50 [1]: 8.8 µM
Structure (SMILES): Oc1ccc(-c2csc3nc(O)c4cccn4c23)cc1O

GI50 [1]: 12 µM
Structure (SMILES): O=C1c2scc(-c3ccc(O)c(O)c3O)c2-n2cccc21

GI50 [1]: 3.7 µM
Structure (SMILES): O=C1c2scc(-c3ccccc3O)c2-n2cccc21

GI50 [14]: 0.045 µM
GI50 [15]: 0.021 µM
GI50 [1]: 0.015 µM
GI50 [16]: 0.043 µM
IC50 [6]: 2.9 µM
GI50 [19]: 0.04 µM
GI50 [20]: 0.015 µM
GI50 [21]: 0.015 µM
GI50 [22]: 0.023 µM
IC50 [23]: 2.9 µM
GI50 [24]: 0.031 µM
GI50 [25]: 0.713 µM
Structure (SMILES): COc1ccc(-c2csc3c2-n2cccc2C3=O)cc1O
T/C [3]: 102%
T/C [4]: 116%
T/C [5]: 102%
GI50 [17]: 0.887 µM
T/C [7]: 19%
Cells [18]: 86%
T/C [8]: 117%
T/C [9]: 103%
T/C [10]: 104%
T/C [11]: 108%
T/C [12]: 121%
T/C [13]: 121%

GI50 [1]: 3.9 µM
Structure (SMILES): COc1ccc(-c2csc3c2-n2cccc2/C3=N/OCCCN(C)C)cc1

GI50 [1]: 0.43 µM
Structure (SMILES): CCOc1ccc(-c2csc3c2-n2cccc2C3=O)cc1

GI50 [1]: 11.7 µM
IC50 [6]: 19 µM
Structure (SMILES): COc1ccc(-c2csc3c2-n2cccc2C3=O)cc1OC

GI50 [1]: 12.2 µM
Structure (SMILES): CC(C)Oc1ccc(-c2csc3c2-n2cccc2C3=O)cc1

GI50 [1]: 5.4 µM
Structure (SMILES): COc1ccc(-c2csc3c2-n2cccc2C3=O)cc1OCc1ccccc1

GI50 [1]: 8 µM
Structure (SMILES): COc1cc(-c2csc3c2-n2cccc2C3=O)ccc1O

GI50 [1]: 4.2 µM
Structure (SMILES): O=C1c2scc(-c3ccc4c(c3)OCO4)c2-n2cccc21

GI50 [1]: 11.8 µM
Structure (SMILES): COc1ccc(-c2c[nH]c3c2-n2cccc2C3=O)cc1OC

GI50 [1]: 9.4 µM
Structure (SMILES): COc1ccc(-c2cc3c(s2)C(=O)c2cccn2-3)cc1

GI50 [1]: 0.19 µM
Structure (SMILES): COc1ccc(-c2csc3c2-n2cccc2C3=O)cc1
GI50 [26]: 0.0398 µM
GI50 [27]: 0.0158 µM
Activity [34]: 16
Activity [35]: 16
GI50 [28]: 0.0631 µM
GI50 [29]: 0.0251 µM
Activity [36]: 0
GI50 [33]: 0.0316 µM
GI50 [30]: 0.0126 µM
GI50 [31]: 0.0316 µM

GI50 [1]: 5.2 µM
Structure (SMILES): COc1cccc(-c2csc3c2-n2cccc2C3=O)c1

GI50 [1]: 3 µM
Structure (SMILES): COc1ccc(-c2cccc3c2-n2cccc2C3=O)cc1

GI50 [1]: 4.9 µM
Structure (SMILES): COc1ccc(-c2csc3c2-n2cccc2C3O)cc1 (stereo unspecified)
